DNMT1 block – inhibitors of human DNMT1. 360,000 tested, 0.83% active. DNMT1 molecular beacon, Hinp1I cleavage, fluorescence. inhibition (reported as % activation of signal), % at 10 µM; in the data active = inhibition above about 50%
Rpn11 inh – inhibitors of human proteasome Rpn11; human 26S proteasome, Ub4-pepOG fluorescence polarization; 20S core pre-blocked with epoxomicin; inhibition, % at 20 µM; 360,000 tested, 0.59% active; O00487; AID 588493;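 active = inhibition at 20 µM, scaled to each plate's controls, above about 33%, limit read from the data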
LMPTP block – blocks human LMPTP phosphatase; 360,000 tested, 0.22% active; AID 651560; recombinant LMPTP-A, OMFP fluorogenic substrate, fluorescence intensity; inhibition, % at 20 µM; P24666;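 active = compounds that cut the enzyme signal by at least half of the control window in the single-dose screen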;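 also: plate controls were DMSO wells with enzyme plus substrate for no effect and substrate without enzyme for full effect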
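Test system: LMPTP-A phosphatase enzyme. Amount: LMPTP-A at 0.625 nM final in the reaction. Reagent: OMFP substrate, 400 µM final. Times: 50 min at room temperature. Signal: endpoint fluorescence intensity from OMFP dephosphorylation. Read-out basis: % inhibition. Benchmarks: no-enzyme and uninhibited controls.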
Scp-1 inhibitor – Scp-1 (human) phosphatase inhibition; 340,000 tested, 0.88% active; inhibition, % at 20 µM; Q9GZU7; Recombinant Scp1, phosphopeptide, malachite green phosphate absorbance; AID 493091;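 active = inhibition above about 50% at 20 µM, limit read from the data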;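 also: plate controls were DMSO wells with enzyme for no effect and wells lacking enzyme for full effect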
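Incubation: 45 min enzyme reaction at room temperature / System: truncated SCP-1 phosphatase (76-261aa) / Reagent: Phospho 17-mer peptide substrate / Buffer or medium: Acidic Tris acetate buffer with magnesium and detergent / Signal: absorbance at 630 nm / Doses: one concentration, 20 µM, with 1.0% DMSO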
STEP inh – blocks human striatal-enriched tyrosine phosphatase | P54829 | recombinant STEP, OMFP fluorogenic substrate, fluorescence | inhibition, % at 20 µM | 360,000 tested, 0.25% active | AID 588621;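 active = inhibition at 20 µM, scaled per plate between control wells, above about 37%, limit read from the data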;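 also: 0% = DMSO with enzyme and substrate and 100% = substrate only without enzyme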
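System: STEP phosphatase, cell-free reaction; Buffer or medium: Bis-Tris pH 6.0 buffer with DTT, detergent; Incubation: 20 min at room temperature, dark; Measured by: fluorescence, 480/540 nm.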
SUMO1-SIM PPI – SUMO1-SIM interaction modulation | 360,000 tested, 0.33% active | AID 602429 | inhibition, % at 20 µM | SUMO1 binding to a labelled peptide, TR-FRET, 1 h; in the data active = inhibition above about 37%
Rpn11 confirm – confirmation of human proteasome Rpn11 inhibitors; shares compounds with Rpn11 inh; purified human 26S proteasome, Ub4-pepOG fluorescence polarization; proteasome pretreated with epoxomicin; inhibition, % at 20 µM; 1,900 tested, 29% active; AID 602318
MMP-2 inh – MMP-2 (human) inhibition counter-screen; shares compounds with Rpn11 inh; recombinant MMP-2, FRET peptide cleavage fluorescence; inhibition, % at 20 µM; 1,900 tested, 4% active;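 also: human MMP-2 activated beforehand with APMA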
Thrombin FP – counter-screen for RPN11 inhibitors: inhibition of bovine thrombin; AID 602333; inhibition, % at 20 µM; 1,900 tested, 13% active; bovine thrombin cleavage of Ub4-pepOG, fluorescence polarization; shares compounds with Rpn11 inh;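 active = mean inhibition at least 40% at 20 µM, or signal 3 deviations below plate average, so some actives read negative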;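 also: plate controls were thrombin with DMSO for no effect and buffer wells lacking thrombin for full effect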
Target sequence (P00735 whole entry, looked up): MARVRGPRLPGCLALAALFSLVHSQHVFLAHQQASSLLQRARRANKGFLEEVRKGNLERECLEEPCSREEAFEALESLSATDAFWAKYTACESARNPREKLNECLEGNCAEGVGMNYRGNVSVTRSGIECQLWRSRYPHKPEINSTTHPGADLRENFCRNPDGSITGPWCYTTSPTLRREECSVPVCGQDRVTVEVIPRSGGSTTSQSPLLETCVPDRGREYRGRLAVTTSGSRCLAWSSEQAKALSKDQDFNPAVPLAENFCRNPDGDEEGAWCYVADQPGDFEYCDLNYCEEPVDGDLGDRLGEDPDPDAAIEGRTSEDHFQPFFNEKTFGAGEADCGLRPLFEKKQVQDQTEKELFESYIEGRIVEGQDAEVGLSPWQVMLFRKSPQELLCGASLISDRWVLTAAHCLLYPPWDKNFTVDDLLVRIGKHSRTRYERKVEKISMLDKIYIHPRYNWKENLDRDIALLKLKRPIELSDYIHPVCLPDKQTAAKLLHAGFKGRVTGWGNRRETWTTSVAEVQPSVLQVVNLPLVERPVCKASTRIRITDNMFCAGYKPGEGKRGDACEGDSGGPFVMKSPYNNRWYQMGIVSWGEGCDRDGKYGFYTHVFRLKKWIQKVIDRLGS
Numbers without * were called inactive; . = no result given; + = active, no number; ! = a repeat was not active. Only some compounds are listed: those with a hit (about 2.3% of all), similar ones and a draw of the others. Rule as the data show it, unless noted: active = inhibition above about 40%; inactive = the rest.

SMILES	DNMT1 block	Rpn11 inh	LMPTP block	Scp-1 inhibitor	STEP inh	SUMO1-SIM PPI	Rpn11 confirm	MMP-2 inh	Thrombin FP
CC(C)=CCC/C(C)=C/CNC(=O)C[C@H]1C[C@H](C(=O)N2CCCCC2)[C@@]2(CCc3ccccc3)c3[nH]c4cc(-c5ccco5)ccc4c3CCN2C1=O	16	47*	0	1	3	6	15	3	3
COc1ccc(N(CC(=O)NCc2ccc3c(c2)OCO3)S(=O)(=O)c2ccccc2[N+](=O)[O-])c(OC)c1	9	56*	3	-2	0	8	-12	-19	-7
Clc1cccc(Sc2ccc(-c3ccccn3)s2)c1	-2	67*	1	-2	2	-1	-12	-4	-16
Cc1ccc(S(=O)(=O)Nc2cc(Cl)c(O)c3ncccc23)cc1	-14	72*	10	-12	3	-22	76*	52*	9
CCC(C)C(=O)Nc1nc(C)c(-c2csc(Nc3ccc(Cl)cc3)n2)s1 (centres undefined)	-32	39*	2	-2	-2	2	20	14	-6
Clc1nc(CN2CCCCC2)nc2sc3c(c12)CCC3	9	6	0	-13	-3	0	.	.	.
COc1ccc(N=C2NC(=O)/C(=C/C=C/c3ccccc3)S2)cc1	16	0	-2	-4	-4	2	.	.	.
CCn1cc(C(=O)O)c(=O)c2cc(F)c(N3CCN(C(=S)Nc4ccccc4OC)CC3)cc21	1	-5	22	1	1	2	.	.	.
COc1ccc(NC(=O)Cn2nnc(C(=O)Nc3ccc(F)c(Cl)c3)c2N)cc1	31	3	3	5	0	-1	.	.	.
CCN1C(=O)/C(=C/C=C2/SCCN2C)SC1=S	36	.	8	-7	-4	-217	.	.	.
N#Cc1cnc(NN)nc1	0	5	-2	-3	-4	3	.	.	.
CC(C)(C)c1ccc(/C=N/N2C(=O)CSC2=S)cc1	-3	48*	0	-8	2	-1	18	38	14
COC(=O)c1sc2nc(CN3CCN(c4cccc(C(F)(F)F)c4)CC3)[nH]c(=O)c2c1C	4	62*	1	-4	-4	-3	13	-17	18
COCCn1c(SCc2nc3scc(-c4ccc(Cl)cc4)c3c(=O)[nH]2)nnc1-c1cccc(C)c1	-3	50*	4	4	-1	1	24	-9	4
Oc1c(Cl)cc(Cl)c2cccnc12	-10	54*	3	-6	0	3	26	30	-8
Cc1ccc(S(=O)(=O)N2C[C@H]3C(=O)C[C@@H](c4ccccc4F)N(S(=O)(=O)c4ccc(C)cc4)[C@H]3C[C@H]2c2ccccc2)cc1	-15	-2	3	.	-1	2	.	.	.
COc1ccc(N=c2ssnc2Cl)cc1	-1	3	45	-7	6	-2	.	.	.
COc1ccc(N2CCN(C(=O)Oc3ccc([N+](=O)[O-])cc3)CC2)cc1	.	.	-2	.	.	-18	.	.	.
O=C(Nc1ccccn1)Nc1ccccc1Cl	2	-6	0	-5	-2	1	.	.	.
COc1ccc(-c2cc(C(=O)Nc3ccc(S(=O)(=O)Nc4onc(C)c4C)cc3)c3ccccc3n2)cc1	-12	10	0	6	-2	-9	.	.	.
CC[n+]1ccccc1/C=C/Nc1ccccc1	-5	-4	0	5	-3	-6	.	.	.
O=C(CCN1CCc2ccccc2C(c2ccccc2)C1)c1ccc2c(c1)OCCO2 (centres undefined)	-10	57*	0	-9	-4	7	-13	-29	-12
CC(C)(C)OC(=O)N1CCC(CNC(=O)c2ccc(F)cc2)CC1	1	5	0	-13	-2	2	.	.	.
O=C(c1ccnc(Cl)c1)N1CCCC(N2CCN(c3ccccc3F)CC2)C1 (centres undefined)	-1	54*	2	-3	1	4	4	-26	-12
CN1CCN(c2ccc(C(CC(N)=O)NC(=O)Cc3ccc(Br)cc3)cc2[N+](=O)[O-])CC1 (centres undefined)	1	-3	-1	-1	1	8	.	.	.
SMILES	DNMT1 block	Rpn11 inh	LMPTP block	Scp-1 inhibitor	STEP inh	SUMO1-SIM PPI	Rpn11 confirm	MMP-2 inh	Thrombin FP
CC1=Nc2ccc(C)cc2/C1=C/c1c(N)n2oc(C)cc2nc1=O	56*!	70*	16	-4	6	5	59*	-25	32
Cc1cc(C)n(CC(O)Cn2c3ccccc3c3ccccc32)c(=O)n1 (centres undefined)	-2	48*	-1	-2	-1	-2	0	0	-4
C#CCOCCOCCOCCNc1nc(N2CCN(C(=O)CCCCCCCCCCNC(=O)[C@H](CCCCN)n3cc(C[C@@H](C)CC)nn3)CC2)nc(N2CCN(C(=O)CCCCCCCCCCNC(=O)[C@H](CCCCN)n3cc(C[C@@H](C)CC)nn3)CC2)n1	-127	87*	4	53*	12	67*	45*	-56	29
COc1ccc(-n2ccc(=O)c(C(=O)Nc3ccc(S(=O)(=O)Nc4nccs4)cc3)n2)cc1	4	48*	7	1	1	-6	2	68*	19
O=c1[nH]c(=S)[nH]c2c1C(c1ccc(Br)cc1)c1c([nH]c(=S)[nH]c1=O)O2	67*	141*	68*	97*	92*	115*	49*	22	28
NS(=O)(=O)c1ccc(CCNC(=O)Cn2c(=O)c3cccn3c3cccnc32)cc1	2	8	2	1	2	3	.	.	.
CCOC(=O)Cn1ncc(-c2ccccc2)c1N	3	169*	0	-2	1	1	18	-31	-3
COc1ccc(OCC(=O)Nc2ccc(N3CCCCC3)cc2)cc1	-7	3	1	-7	-2	2	.	.	.
Clc1cccc2sc(N3CCOCC3)nc12	0	33*	0	2	-1	1	-7	-47	-12
Cc1ccsc1/C=C/c1ccc2ccccc2n1	3	48*	2	-8	3	-10	53*	-21	21
COc1ccccc1NC(=O)c1sc2ncn(CC(=O)Nc3ccccc3)c(=O)c2c1C	10	49*	5	15	2	1	27	18	9
CC(C)(C)CC(=O)Nc1nn[nH]n1	2	-2	-2	-1	4	0	.	.	.
Cc1ccc(/C=C(\C#N)C(=O)Nc2c(C)cccc2C)s1	-2	85*	0	10	0	-22	96*	-8	80*
